Here are results for ten compounds from ChEMBL document CHEMBL3352221, “Acyclic tethers mimicking subunits of polysaccharide ligands: selectin antagonists” (ACS Med Chem Lett, 2014).

The target of experiment [1] is T1, P-selectin (Homo sapiens, UniProt P16109).
T1 sequence (P16109 whole entry): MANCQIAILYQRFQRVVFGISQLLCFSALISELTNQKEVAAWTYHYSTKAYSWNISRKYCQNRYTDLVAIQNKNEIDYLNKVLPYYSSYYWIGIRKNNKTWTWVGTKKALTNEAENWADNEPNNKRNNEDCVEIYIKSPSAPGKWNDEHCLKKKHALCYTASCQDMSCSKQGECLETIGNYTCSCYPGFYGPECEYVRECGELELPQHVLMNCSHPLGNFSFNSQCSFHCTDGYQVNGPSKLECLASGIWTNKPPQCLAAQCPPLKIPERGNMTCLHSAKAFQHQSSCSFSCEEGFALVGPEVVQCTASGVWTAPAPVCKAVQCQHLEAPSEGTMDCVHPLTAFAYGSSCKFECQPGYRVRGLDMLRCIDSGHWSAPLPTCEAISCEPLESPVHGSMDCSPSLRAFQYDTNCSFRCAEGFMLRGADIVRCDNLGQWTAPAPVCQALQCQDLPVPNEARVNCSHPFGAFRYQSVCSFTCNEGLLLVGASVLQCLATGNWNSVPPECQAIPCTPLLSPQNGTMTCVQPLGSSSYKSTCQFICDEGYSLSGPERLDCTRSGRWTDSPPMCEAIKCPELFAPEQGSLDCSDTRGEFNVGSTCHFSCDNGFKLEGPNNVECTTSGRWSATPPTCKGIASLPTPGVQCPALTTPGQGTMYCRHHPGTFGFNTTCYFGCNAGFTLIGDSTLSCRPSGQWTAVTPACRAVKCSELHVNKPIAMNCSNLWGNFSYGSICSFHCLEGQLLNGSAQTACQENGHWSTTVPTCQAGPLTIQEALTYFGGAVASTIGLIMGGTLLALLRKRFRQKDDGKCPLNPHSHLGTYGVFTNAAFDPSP
In words: Antagonist activity at P-selectin (unknown origin) by surface plasmon resonance-based dynamic assay.

The target of another experiment is T2, E-selectin (Homo sapiens, UniProt P16581).
T2 sequence (P16581 whole entry): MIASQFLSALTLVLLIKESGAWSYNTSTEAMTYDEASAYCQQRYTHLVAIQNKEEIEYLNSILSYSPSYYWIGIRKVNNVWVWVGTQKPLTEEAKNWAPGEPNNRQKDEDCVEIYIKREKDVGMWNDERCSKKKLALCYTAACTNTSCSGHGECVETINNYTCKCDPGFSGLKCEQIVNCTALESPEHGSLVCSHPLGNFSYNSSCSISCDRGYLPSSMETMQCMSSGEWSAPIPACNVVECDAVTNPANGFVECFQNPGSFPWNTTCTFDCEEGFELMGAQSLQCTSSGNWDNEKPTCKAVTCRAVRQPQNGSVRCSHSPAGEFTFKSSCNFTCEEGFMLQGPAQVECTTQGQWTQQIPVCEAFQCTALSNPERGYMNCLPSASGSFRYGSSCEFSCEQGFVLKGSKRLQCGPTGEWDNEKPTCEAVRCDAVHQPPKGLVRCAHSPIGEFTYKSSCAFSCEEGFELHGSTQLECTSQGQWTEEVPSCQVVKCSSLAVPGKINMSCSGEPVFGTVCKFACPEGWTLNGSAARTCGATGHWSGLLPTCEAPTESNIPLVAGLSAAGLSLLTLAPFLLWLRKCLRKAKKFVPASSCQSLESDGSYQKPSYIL
Description: Antagonist activity at E-selectin (unknown origin) assessed as adhesion to [3H]thymidine-labelled human HL60 cells by static assay. The experiment is classed as cell-based, HL-60. A digest of the protocol: (§1)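 HL-60 cells labelled with [3H]thymidine in the culture medium. Wells precoated with goat anti-human IgG, then E- or P-selectin IgG (per line) captured. Labelled cells incubated on the immobilized selectin with test compound over a dose range. Non-adherent cells washed off, bound radioactivity counted, and IC50 derived from the dose-dependent loss of adherent cells.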

The target of experiment [2] is T1, P-selectin. Description: Antagonist activity at P-selectin (unknown origin) assessed as adhesion to [3H]thymidine-labelled human HL60 cells by static assay. Type of experiment: cell-based, HL-60. In outline:
as §1

The subject of the next experiment is Mus musculus. In words: Inhibition of TNFalpha-induced decrease in leukocyte rolling flux in mouse cremaster at 100 mg/kg, iv. The arrangement: dose 100 mg/kg. The experiment is classed as functional, organism-based. In outline:
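Intravital microscopy of mouse cremaster. Mice receive rmTNFα in 150 μL saline. Compound in saline, or saline alone, is given intrajugularly at 100 mg/kg. Leukocyte rolling is read before and 10 min after injection. Means of 5 readings per venule, 10 venules per mouse, 5–6 mice per condition (±SEM).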

SMILES strings stand for the structures. Activity calls are given as the source filed them. No cut-off for these calls is given here.

Turning to `CC(C)OC(=O)[C@H](O[C@H]1O[C@@H](CO)[C@H](OC(=O)c2ccccc2)[C@@H](O[C@@H](Cc2ccccc2)C(=O)O)[C@H]1OC(=O)c1ccccc1)[C@@H](O[C@H]1O[C@@H](C)[C@@H](O)[C@@H](O)[C@@H]1O)C(=O)OCCc1cn(CCCCCOC(=O)[C@H](O[C@@H]2O[C@@H](C)[C@@H](O)[C@@H](O)[C@H]2O)[C@@H](O[C@@H]2O[C@H](CO)[C@H](OC(=O)c3ccccc3)[C@H](O[C@H](Cc3ccccc3)C(=O)O)[C@H]2OC(=O)c2ccccc2)C(=O)OC(C)C)nn1`, at P-selectin [1], the IC50 – broadly, the midpoint of a concentration-inhibition curve – turned out to be 8 µM.

`CC(C)OC(=O)[C@H](O[C@@H]1O[C@@H](C)[C@@H](O)[C@@H](O)[C@@H]1O)[C@@H](O[C@@H]1O[C@H](CO)[C@H](O)[C@H](O[C@H](Cc2ccccc2)C(=O)O)[C@H]1OC(=O)c1ccccc1)C(=O)OC(C)C`: the figures for the IC50 against P-selectin [1], at E-selectin and at P-selectin [2] were 34 µM, 220 µM and 190 µM, respectively. `COC(=O)[C@H](O[C@@H]1O[C@@H](C)[C@@H](O)[C@@H](O)[C@@H]1O)[C@@H](O[C@@H]1O[C@H](CO)[C@H](OC(=O)c2ccccc2)[C@H](O[C@H](Cc2ccccc2)C(=O)O)[C@H]1OC(=O)c1ccccc1)C(=O)OC(C)C` gave an IC50 at P-selectin [1] of 21 µM. For the compound `COC(=O)[C@H](O[C@@H]1O[C@@H](C)[C@@H](O)[C@@H](O)[C@@H]1O)[C@@H](O[C@@H]1O[C@H](CO)[C@H](OC(=O)c2ccccc2)[C@H](O[C@H](Cc2ccccc2)C(=O)O)[C@H]1OC(=O)c1ccccc1)C(=O)OC`, the values for the IC50 against P-selectin [1], at E-selectin and on P-selectin [2] were 18 µM, 140 µM and 110 µM, respectively. Take `COC(=O)[C@H](O[C@@H]1O[C@@H](C)[C@@H](O)[C@@H](O)[C@@H]1O)[C@@H](O[C@@H]1O[C@H](CO)[C@H](O)[C@H](O[C@H](Cc2ccccc2)C(=O)O)[C@H]1O)C(=O)OC`: the IC50 on E-selectin was 5460 µM; on P-selectin [2], 4840 µM. Consider `CC(=O)N[C@H]1[C@H]([C@H](O)[C@H](O)CO)O[C@@](O[C@H]2[C@@H](O)[C@@H](CO)O[C@@H](O[C@@H]([C@H](O[C@@H]3O[C@@H](C)[C@@H](O)[C@@H](O)[C@@H]3O)[C@H](C=O)NC(C)=O)[C@H](O)CO)[C@@H]2O)(C(=O)O)C[C@@H]1O`, for which, in the experiment on Mus musculus, the inhibition result was “Active”.

With `COC(=O)[C@H](O[C@@H]1O[C@@H](C)[C@@H](O)[C@@H](O)[C@@H]1O)[C@@H](O[C@@H]1O[C@H](CO)[C@H](O)[C@H](O[C@H](Cc2ccccc2)C(=O)O)[C@H]1OC(=O)c1ccccc1)C(=O)OC`, the values for the IC50 at P-selectin [1], at E-selectin and on P-selectin [2] were 520 µM, 2080 µM and 1900 µM, respectively. Regarding `CC(C)OC(=O)[C@H](O[C@@H]1O[C@@H](C)[C@@H](O)[C@@H](O)[C@@H]1O)[C@@H](O[C@@H]1O[C@H](CO)[C@H](OC(=O)c2ccccc2)[C@H](O[C@H](Cc2ccccc2)C(=O)O)[C@H]1OC(=O)c1ccccc1)C(=O)OC(C)C`, the values for the IC50 at P-selectin [1], at E-selectin and on P-selectin [2] were 8 µM, 76 µM and 67 µM, respectively. In the case of `COC(=O)[C@H](O[C@@H]1O[C@H](CO)[C@H](OC(=O)c2ccccc2)[C@H](O[C@H](Cc2ccccc2)C(=O)O)[C@H]1OC(=O)c1ccccc1)[C@@H](O[C@@H]1O[C@@H](C)[C@@H](O)[C@@H](O)[C@@H]1O)C(=O)OC(C)C`, on P-selectin [1], the IC50 worked out at 16 µM. Still for that read-out and setting: the same measure for `CC(C)OC(=O)[C@H](O[C@@H]1O[C@@H](C)[C@@H](O)[C@@H](O)[C@@H]1O)[C@@H](O[C@@H]1O[C@H](CO)[C@H](OC(=O)c2ccccc2)[C@H](O[C@H](Cc2ccccc2)C(=O)O)[C@H]1O)C(=O)OC(C)C`: 19 µM.
